Assay outcomes deposited in PubChem by several laboratories.
Apaf-1 inh = blocks human Apaf-1 apoptosome activity; reconstituted apoptosome caspase-3 activity, DEVD-Rh110 fluorescence; 0.71% of 330,000 active; inhibition, % at 20 µM; O14727; active = inhibition of at least 40% at 20 µM;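 note: plate controls were DMSO wells for no effect and DEVD-CHO caspase inhibitor wells for full effect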
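detection = Rh110 fluorescence intensity | test system = biochemical Apaf-1 apoptosome reconstitution | also added = cytochrome c and DEVD-Rh110 substrate | schedule = 30 min plus 50 min, RT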
procasp3 activ = activates human procaspase-3 | P42574 | recombinant procaspase-3 D3A, Ac-DEVD-pNA absorbance 405 nm | activation, % at 8.5 µM | 0.11% of 330,000 active;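 active = activation above the mean of all tested compounds plus 3 SD, cut at about 21% in these data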;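 note: 0% = DMSO alone and 100% = DMSO wells spiked with extra 5 µM PC-3 D3A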
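Test system: Procaspase-3 D3A mutant, all three cleavage aspartates alanine | Dosing: Single dose, 8.5 µM nominal compound, 0.8% DMSO | Schedule: 1 h preincubation, 2 h reaction | Technique: 405 nm absorbance of p-nitroaniline, reads at 0 and 120 min | Repeats: One well per compound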
ZTA counter = counter-screen for EBNA-1 inhibitors: inhibitors of Epstein-Barr virus ZTA. AID 2234. inhibition, % at 11 µM. ZTA-DNA binding, fluorescence polarization. 0.15% of 320,000 active; in the data active = inhibition above about 33%
procasp7 counter = activates human procaspase-7, counter-screen for procaspase-3 activators | P55210 | recombinant procaspase-7, Ac-DEVD-pNA absorbance 405 nm; D23A/D198A/D206A triple mutant, cannot self-cleave; scale: DMSO 0, 5 µM enzyme 100 | activation, % at 8.5 µM | 0.093% of 330,000 active;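 active = percent activation above the screen-wide mean plus 3 SD, cut at about 25% in these data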
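System: Procaspase-7 triple mutant (PC-7 D3A); measure: % activation from two-timepoint absorbance difference, scaled to controls; times: 1 h compound preincubation, 2 h substrate cleavage, 25 °C; also added: Ac-DEVD-pNA substrate, 400 µM as added; measured by: Epi-absorbance of released pNA at 405 nm, two timepoints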
GSTO1 inh = GSTO1 inhibition, counter-screen for RBBP9 inhibitors | recombinant GSTO1, activity-based probe fluorescence polarization | 1.1% of 300,000 active | inhibition, % at 5.96 µM | AID 1974;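 active = inhibition above the campaign mean inhibition plus 3 SD, cut at about 35% in these data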;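 note: 0% = GSTO1-1 with DMSO and 100% = wells lacking GSTO1-1 enzyme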
EBNA-1 inh = blocks EBNA-1 binding to DNA. 0.34% of 300,000 active. inhibition, % at 14.8 µM. AID 1950. EBNA-1 DNA binding, fluorescence polarization; in the data active = inhibition above about 28%
GSTO1 inh conf = confirmation of human GSTO1 inhibitors. shares compounds with GSTO1 inh. recombinant GSTO1, probe fluorescence polarization. inhibition, % at 5.96 µM. 54% of 2,400 active. AID 2176;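 active = inhibition above the primary screen's cutoff, its mean inhibition plus 3 SD, cut at about 35% in these data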;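 note: loss of polarization as inhibitors block binding of rhodamine sulfonate ester activity probe; 0% = GSTO1 with DMSO and 100% = wells lacking GSTO1 enzyme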
GSTO1 ABPP inh = GSTO1 (human) inhibition by gel ABPP; shares compounds with GSTO1 inh; inhibition, % at 1 µM; recombinant GSTO1, gel ABPP SE-Rh probe fluorescence; AID 463110; 30% of 130 active;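 active = inhibition of the enzyme GSTO1 above about 75%, limit read from the data; inactive = inhibition below that limit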
* = called active by the depositor; / = not tested or not shown. Compounds with a hit are over-represented: about 1.8% of the library has one in this group of screens.

SMILES	Apaf-1 inh	procasp3 activ	ZTA counter	procasp7 counter	GSTO1 inh	EBNA-1 inh	GSTO1 inh conf	others
COc1cccc(N2C(=O)Nc3ccc(Br)cc3C2(O)C(=O)NCCCN(C)C)c1 (configuration not stated)	1.8	6.0	6.3	5.6	-2.0	-1.5	/
COc1cc(C(=O)N2CCN(S(=O)(=O)c3ccc(C)cc3C)CC2)ccc1OCC(=O)N1CCOCC1	-31.9	8.9	-1.4	11.3	/	/	/
Cc1ccc(OCc2nnc(NC(=O)c3ccco3)s2)cc1	14.1	-0.4	17.7	-4.8	2.9	-5.9	/
Cc1ccc(NC(=O)CSCC(=O)NC2(C)CCS(=O)(=O)C2)cc1 (configuration not stated)	-5.7	-2.5	9.4	4.7	/	/	/
N#Cc1nc(COc2ccccc2F)oc1NCCc1ccccc1	9.1	-9.9	-8.4	-1.0	42.6*	2.4	18.5
CCOC(=O)c1ccccc1NC1c2ccccc2C(=O)N1c1ccc(C)cn1 (configuration not stated)	18.3	8.7	-5.3	6.8	75.7*	0.4	6.1
O=C(COC(=O)CNC(=O)c1ccc(Cl)cc1Cl)NC(=O)NC1CCCCC1	6.0	5.1	-2.6	-2.1	0.3	-2.6	/
Cc1cc(O)c(-c2cc(O)c(C)cc2O)cc1O	2.5	-15.9	-14.3	-30.8	82.1*	-9.7	7.9
Cc1ccc(S(=O)(=O)NC(=O)COc2ccccc2C)c(C)c1	0.1	0.5	3.9	3.8	2.9	11.3	/
Cc1nc(NC(=O)CSc2nnc(C3CC3)n2N)c(Cl)cc1Cl	-7.9	7.9	/	7.7	/	/	/
CCOC(=O)C(Cc1ccc(O)cc1)NC(=O)CCc1c[nH]c2ccccc12 (configuration not stated)	-0.7	0.9	5.3	2.4	38.1*	0.8	4.7
Cc1ccc(S(=O)(=O)Nc2ccc(O)c3cccnc23)cc1	9.5	-20.6	-0.7	-39.9	49.6*	-13.3	-0.3
O=S(=O)(NC1=NCCCCC1)c1ccc(Cl)cc1Cl	12.6	3.2	2.7	4.6	/	/	/
CCN(CC)c1ccc2nc3c4ccccc4c(=O)cc-3oc2c1	32.2	/	/	/	/	/	/
c1ccc(N2CCN(c3nc(-c4ccccn4)nc4ccccc34)CC2)cc1	10.4	-4.9	-3.5	0.8	3.3	0.4	/
O=C(NNC(=O)c1ccccc1O)c1ccc(NS(=O)(=O)c2ccc(F)cc2)cc1	2.7	8.2	-5.9	-14.9	47.5*	-3.8	-0.7
O=S(=O)(O)c1cccc2c(N=Nc3ccc(O)c4ncccc34)cccc12	/	4.4	28.5	-11.1	65.4*	27.4	63.3*
Oc1ccc(-c2csc(-c3ccccc3)n2)cc1O	4.6	-12.5	-14.7	-32.6	38.5*	6.7	2.0
CCOc1ccc2c(c1)C(C)=CC(C)(C)N2C(=O)Nc1ccccc1F	31.4	-9.2	3.3	-10.6	42.0*	7.3	3.5
Cn1c(CC(=O)Nc2ccccc2F)nnc1SCC(=O)Nc1nccs1	-2.8	3.9	0.3	-3.0	2.5	8.3	/
O=C(COC(=O)/C=C/c1cccc(C(F)(F)F)c1)NCc1cccs1	17.7	6.6	-0.7	14.8	/	/	/
Cc1cc(C)c2cccc(N)c2n1	12.8	-11.6	2.6	-2.4	4.0	-0.7	/
c1cncc(-c2nc(-c3ccc4c(c3)OCCO4)cs2)c1	11.4	3.5	-11.2	3.2	0.3	-8.7	/
O=Nc1ccc(O)c2ncccc12	34.7	-0.6	6.4	4.8	68.8*	9.6	13.7
COc1cc(/C=C2/C(=O)N(c3ccc(C)c(C)c3)N=C2C)cc([N+](=O)[O-])c1O	10.1	-11.0	-15.1	-15.8	7.4	7.9	/
SMILES	Apaf-1 inh	procasp3 activ	ZTA counter	procasp7 counter	GSTO1 inh	EBNA-1 inh	GSTO1 inh conf	others
CCc1ccc(NS(=O)(=O)c2ccc3c(c2)oc(=O)n3C)cc1	13.8	-4.8	-6.8	-5.2	53.0*	-21.4	43.9*
COc1ccccc1N(C(=O)CCl)c1cn(C(C)=O)c2ccccc12	-13.8	1.9	12.6	-7.7	70.6*	8.4	79.1*	GSTO1 ABPP inh=14.0
O=C(NNC(=O)c1ccccc1F)c1ccc(NS(=O)(=O)c2ccc(F)cc2)cc1	-2.7	/	/	/	/	/	/
CCCCCCc1cc2cc(C(N)=O)c(=N)oc2cc1O	11.6	0.9	2.8	1.8	-3.5	14.3	/
COc1ccccc1CCNC(=O)c1cccc(S(=O)(=O)N2CCc3ccccc3C2)c1	18.7	-0.1	1.7	-9.8	/	/	/
CC(C)CC1Nc2ccc(C(=O)NCc3ccc4c(c3)OCO4)cc2NC1=O (configuration not stated)	15.4	1.3	-7.5	-4.0	44.8*	-10.3	31.8
CCCCOc1ccc(C2/C(=C(/O)c3ccc4c(c3)CC(C)O4)C(=O)C(=O)N2CCCN2CCOCC2)cc1OC (configuration not stated)	19.0	-10.1	-4.6	-95.5	3.1	0.6	/
O=C1C=C(O)c2cccc(O)c2C1=O	43.8*	-8.5	5.0	-10.2	43.0*	-7.2	40.5*
Cc1nnc(NC(=O)CN2CCN(Cc3ccccc3)CC2)s1	8.8	2.9	-15.5	-11.9	46.0*	-3.8	17.6
COc1cc(/C=C2\CC/C(=C\c3cc(OC)c(O)c(OC)c3)C2=O)cc(OC)c1O	23.3	-1.0	-0.1	-24.0	37.5*	-3.3	5.2
CC(=O)N(\C=C/C=C/C=C1\Sc2ccccc2C1=O)c1ccccc1	27.6	3.3	-25.1	-10.3	-7.1	5.2	/
COCCN(CC(=O)Nc1cccc(C)c1C)C(=O)c1ccc(S(=O)(=O)N2CCOCC2)cc1	1.1	/	/	/	/	/	/
Oc1ccc(/C=N/N(c2ccccc2)c2ccccc2)c(O)c1O	31.9	2.9	-4.2	-9.7	50.8*	-6.9	5.1
Cc1[nH]n(-c2ccccc2)c(=O)c1C(=O)c1ccc([N+](=O)[O-])cc1	14.9	-0.6	-4.6	3.5	-6.7	-26.5	/
CCc1ccc(S(=O)(=O)/N=C2/C=C(Sc3ncn[nH]3)C(=O)c3ccccc32)cc1	/	-13.8	19.1	-24.4	82.8*	-0.5	88.5*
